Experimental findings from ChEMBL document CHEMBL3868612, “Discovery of a potent and selective ROMK inhibitor with improved pharmacokinetic properties based on an octahydropyrazino[2,1-c][1,4]oxazine scaffold” (Bioorg Med Chem Lett, 2016) are described below.

Data set [1] addresses T1, ATP-sensitive inward rectifier potassium channel 1 (Homo sapiens, UniProt P48048).
T1 sequence (P48048 whole entry): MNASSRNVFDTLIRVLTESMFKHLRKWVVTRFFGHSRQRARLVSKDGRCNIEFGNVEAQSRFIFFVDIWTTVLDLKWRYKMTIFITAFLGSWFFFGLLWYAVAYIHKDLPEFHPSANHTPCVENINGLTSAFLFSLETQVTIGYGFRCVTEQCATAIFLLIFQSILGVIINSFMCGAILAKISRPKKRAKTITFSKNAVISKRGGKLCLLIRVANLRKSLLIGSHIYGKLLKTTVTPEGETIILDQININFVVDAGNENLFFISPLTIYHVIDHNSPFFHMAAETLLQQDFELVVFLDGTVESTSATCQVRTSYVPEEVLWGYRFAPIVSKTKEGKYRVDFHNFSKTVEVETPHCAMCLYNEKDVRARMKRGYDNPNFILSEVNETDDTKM
Description: Inhibition of human ROMK expressed in CHO cells after 6 mins at -70 mV holding potential by electrophysiology method. It counts as cell-based.

Data set [2] can be described thus: Half life in Sprague-Dawley rat at 0.5 mg/kg, iv or 1 mg/kg, po. It counts as ADME, organism-based. Particulars: in vivo.
The nature of data set [3]: Dose normalized AUC in Sprague-Dawley rat at 1 mg/kg, po. The class given is ADME, organism-based. Particulars: in vivo.
Data set [4] concerns the target T2, Voltage-gated inwardly rectifying potassium channel KCNH2 (Homo sapiens, UniProt Q12809). Description: Inhibition of human ERG by electrophysiology method.
A short description of data set [5]: Oral bioavailability in Sprague-Dawley rat at 1 mg/kg. It counts as ADME, organism-based. Particulars: in vivo.
The target of data set [6] is T2, Voltage-gated inwardly rectifying potassium channel KCNH2. As to the kind of experiment: Displacement of 35S-MK499 from human ERG expressed in HEK293 cell membranes. In outline: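 Membranes were prepared from HEK-293 cells stably expressing hERG. Binding was measured as displacement of 35S-MK499.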
A further data set concerns CHO. Description: Selectivity ratio of IC50 for displacement of 35S-MK499 from human ERG to IC50 for human ROMK expressed in CHO cells. The class given is cell-based.
Data set [7] in a line: Oral bioavailability in Sprague-Dawley rat at 2 mg/kg. The settings on record: in vivo. It counts as ADME, organism-based.
The nature of data set [8]: Half life in Sprague-Dawley rat at 1 mg/kg, iv or 2 mg/kg, po. The class given is ADME, organism-based. The settings on record: in vivo.
Data set [9] is described as follows: Dose normalized AUC in Sprague-Dawley rat at 2 mg/kg, po. It counts as ADME, organism-based. The settings on record: in vivo.
Data set [10] can be described thus: Half life in po dosed human. Particulars: in vivo. It counts as ADME, organism-based.

T2 sequence (Q12809 whole entry): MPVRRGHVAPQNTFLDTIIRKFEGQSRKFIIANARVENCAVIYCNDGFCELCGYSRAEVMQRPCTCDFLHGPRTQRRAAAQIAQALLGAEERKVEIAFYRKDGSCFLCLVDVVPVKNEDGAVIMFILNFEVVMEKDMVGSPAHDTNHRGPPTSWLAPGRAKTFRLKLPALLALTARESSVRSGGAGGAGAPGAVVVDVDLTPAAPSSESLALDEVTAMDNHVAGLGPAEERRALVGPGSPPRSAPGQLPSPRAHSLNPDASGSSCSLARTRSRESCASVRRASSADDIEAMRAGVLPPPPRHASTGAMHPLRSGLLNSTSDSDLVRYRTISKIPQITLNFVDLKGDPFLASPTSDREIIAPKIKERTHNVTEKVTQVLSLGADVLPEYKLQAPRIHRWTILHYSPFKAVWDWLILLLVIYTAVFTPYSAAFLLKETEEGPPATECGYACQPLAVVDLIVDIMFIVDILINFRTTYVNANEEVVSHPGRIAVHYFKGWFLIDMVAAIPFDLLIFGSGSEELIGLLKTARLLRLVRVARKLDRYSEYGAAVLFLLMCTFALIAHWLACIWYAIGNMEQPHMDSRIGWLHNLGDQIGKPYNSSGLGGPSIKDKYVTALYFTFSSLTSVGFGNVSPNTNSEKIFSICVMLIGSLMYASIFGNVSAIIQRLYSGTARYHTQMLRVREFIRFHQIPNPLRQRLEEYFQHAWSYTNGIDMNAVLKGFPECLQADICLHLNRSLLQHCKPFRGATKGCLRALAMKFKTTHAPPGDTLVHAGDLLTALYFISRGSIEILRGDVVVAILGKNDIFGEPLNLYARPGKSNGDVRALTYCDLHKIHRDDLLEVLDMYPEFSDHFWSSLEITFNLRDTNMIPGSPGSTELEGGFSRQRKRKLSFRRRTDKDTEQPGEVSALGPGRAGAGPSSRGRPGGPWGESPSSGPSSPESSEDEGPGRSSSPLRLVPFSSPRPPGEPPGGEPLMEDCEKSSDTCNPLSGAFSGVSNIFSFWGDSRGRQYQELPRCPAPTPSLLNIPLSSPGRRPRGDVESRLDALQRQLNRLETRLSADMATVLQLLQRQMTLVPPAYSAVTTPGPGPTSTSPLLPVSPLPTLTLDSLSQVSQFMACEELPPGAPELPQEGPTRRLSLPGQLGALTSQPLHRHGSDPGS

Molecule `Cc1c([C@H]2CN3CCN(C(=O)Cc4ccc(-n5cnnn5)nn4)C[C@H]3CO2)ccc(F)c1C#N` displayed a 50% inhibitory concentration (IC50) in [1] of 86 nM.
Turning to `O=C1OCCc2cc([C@@H]3CN4CCN(C(=O)Cc5cnc(-n6cnnn6)nc5)C[C@H]4CO3)ccc21`, in data set [2], the half-life is 29.4 min. Further, the AUC/dose in data set [3] turned out to be 0.18 µM·kg·h/mg. For the same molecule, the IC50 is greater than 90000 nM in [4] and 260 nM in data set [1]. Besides, the bioavailability in data set [5] amounted to 12%.
As for `Cc1c([C@H]2CN3CCN(C(=O)Cc4ccc(-n5cnnn5)nc4)C[C@@H]3CO2)ccc2c1COC2=O`, the results for the IC50 in data set [6] and in [1] were 53400 nM and 105 nM, respectively. For the same molecule, in the data set on CHO, the Ratio IC50 was found to be 508.
As for `Cc1c([C@H]2CN3CCN(C(=O)Cc4cnc(-n5cnnn5)cn4)C[C@H]3CO2)ccc(F)c1C#N`, the concentration for half-maximal inhibition (IC50) in data set [4] worked out at 12300 nM; in [1], 107 nM.
In data set [2], `Cc1c([C@H]2CN3CCN(C(=O)Cc4ccc(-n5cnnn5)nc4)C[C@H]3CO2)ccc(F)c1C#N` showed a half-life of 87.6 min. Also, the AUC/dose in data set [3] stood at 1.8 µM·kg·h/mg. Also, the IC50 in [4] is 12500 nM; in data set [1], 41 nM. The molecule further had a bioavailability in data set [5] of 69%.
Molecule `Cc1c([C@@H]2CN3CCN(C(=O)Cc4cnc(-n5cnnn5)cn4)C[C@H]3CO2)ccc(F)c1C#N` had a half-life in data set [2] of 84 min. Besides, the AUC/dose in data set [3] was 4.64 µM·kg·h/mg. In addition, the IC50 in data set [4] came to 10000 nM; in data set [1] it was 33 nM. In [5], the bioavailability amounted to 100%.
In the case of `Cc1c([C@@H]2CN3CCN(C(=O)Cc4cnc(-n5cnnn5)nc4)C[C@H]3CO2)ccc(F)c1C#N`, in [1], the concentration for half-maximal inhibition (IC50) is 18 nM.
As to `Cc1c([C@@H]2CN3CCN(C(=O)Cc4ccc(-n5cnnn5)nc4)C[C@H]3CO2)ccc(F)c1C#N`, the half-life in data set [2] is 63 min. In data set [3], this molecule registered an AUC/dose of 1 µM·kg·h/mg. In addition, the figures for the 50% inhibitory concentration (IC50) in data set [4] and in [1] were 10000 nM and 36 nM, respectively. The bioavailability in data set [5] is 57%.
As to `O=C1OCCc2cc([C@@H]3CN4CCN(C(=O)Cc5ccc(-n6cnnn6)nc5)C[C@H]4CO3)ccc21`, the half-life in [2] is 51 min. In data set [3], the AUC/dose stood at 1.4 µM·kg·h/mg. Also, the IC50 in data set [1] is 57 nM. In addition, the bioavailability in [5] is 65%.
In the case of `Cc1c([C@@H]2CN3CCN(C(=O)Cc4ccc(-n5cnnn5)nc4)C[C@H]3CO2)ccc2nonc12`, the IC50 in data set [4] is greater than 10000 nM; in data set [1], 72 nM.
Molecule `Cc1c(C#N)cccc1[C@@H]1CN2CCN(C(=O)Cc3ccc(-n4cnnn4)nc3)C[C@H]2CO1` had an IC50 in data set [1] of 50 nM.
As to `O=C1OCCc2cc([C@@H]3CN4CCN(C(=O)Cc5ccc(-n6cnnn6)cc5)C[C@H]4CO3)ccc21`, the IC50 in [4] is greater than 30000 nM.
In turn, `Cc1c([C@H]2CN3CCN(C(=O)Cc4ccc(-n5cnnn5)cn4)C[C@H]3CO2)ccc(F)c1C#N` gave a half-life in data set [2] of 57.6 min. For the same molecule, the results for the IC50 in data set [4] and in [1] were 19900 nM and 70 nM, respectively. The molecule also displayed a bioavailability in data set [5] of 68%.
Turning to `Cc1c([C@H]2CN3CCN(C(=O)Cc4ccc(-n5cnnn5)nc4)C[C@H]3CO2)ccc2nonc12`, the half-life in [2] is 58.2 min. Moreover, the AUC/dose in data set [3] worked out at 1.8 µM·kg·h/mg. The results for the IC50 in [4] and in data set [1] were 10000 nM and 83 nM, respectively. In [5], the bioavailability is 100%.
Take `Cc1c(C#N)cccc1[C@H]1CN2CCN(C(=O)Cc3ccc(-n4cnnn4)nc3)C[C@H]2CO1`: the IC50 stood at 17600 nM in data set [4] and 112 nM in [1].
The molecule `Cc1c(C#N)cccc1[C@@H]1CN2CCN(C(=O)Cc3ccc(-n4cnnn4)nc3)C[C@@H]2CO1` showed a half-life in [2] of 98.4 min. This molecule also returned an AUC/dose in [3] of 2 µM·kg·h/mg. The concentration for half-maximal inhibition (IC50) in [4] came out at 14800 nM; in [1], 27 nM. Moreover, the bioavailability in data set [5] came to 67%.
`O=C1OCCc2cc([C@H]3CN4CCN(C(=O)Cc5ccc(-n6cnnn6)nc5)C[C@H]4CO3)ccc21`: in data set [1], inhibition was half-maximal at 205 nM (IC50).
In data set [1], `O=C(Cc1ccc(-n2cnnn2)nc1)N1CCN2C[C@@H](c3ccc4nonc4c3)OC[C@@H]2C1` came in with an IC50 of 45 nM.
Molecule `Cc1c([C@H]2CN3CCN(C(=O)Cc4cnc(-n5cnnn5)nc4)C[C@H]3CO2)ccc(F)c1C#N` returned a bioavailability in data set [7] of 54%. Besides, the half-life in data set [8] was 81.6 min. The molecule further came in with an IC50 in data set [1] of 39 nM. In data set [9], this molecule gave an AUC/dose of 1.01 µM·kg·h/mg.
Turning to `Cc1c([C@@H]2CN3CCN(C(=O)Cc4ccc(-n5cnnn5)nc4)C[C@@H]3CO2)ccc(F)c1C#N`, the values for the IC50 in data set [4] and in [1] were greater than 10000 nM and 60 nM, respectively.
In data set [2], `Cc1c([C@@H]2CN3CCN(C(=O)Cc4ccc(-n5cnnn5)nc4)C[C@@H]3CO2)ccc2c1COC2=O` gave a half-life of 48 min. Also, the results for the 50% inhibitory concentration (IC50) in data set [6], in [4] and in [1] were 59400 nM, 74900 nM and 86 nM, respectively. The Ratio IC50 in the data set with CHO was 690. For the same molecule, the AUC/dose in [3] was 2.02 µM·kg·h/mg. Moreover, the bioavailability in [5] is 100%.
Regarding `Cc1c([C@@H]2CN3CCN(C(=O)Cc4ccc(-n5cnnn5)nc4)C[C@H]3CO2)ccc2c1COC2=O`, the half-life in data set [2] was 60 min. Moreover, the IC50 worked out at 21100 nM in data set [6], 19700 nM in [4] and 65 nM in [1]. Also, the Ratio IC50 in the data set with CHO turned out to be 325. The molecule also returned an AUC/dose in data set [3] of 2.05 µM·kg·h/mg. The same molecule came in with a bioavailability in data set [5] of 82%.
As to `Cc1c([C@H]2CN3CCN(C(=O)Cc4ccc(-n5cnnn5)nc4)C[C@@H]3CN2)ccc2c1COC2=O`, the IC50 in data set [6] was found to be 22000 nM; in data set [1], 140 nM. Besides, the Ratio IC50 with CHO is 157.
Regarding `O=C1OCCc2cc([C@H]3CN4CCN(C(=O)Cc5ccc(-n6cnnn6)nc5)C[C@@H]4CO3)ccc21`, the half-life in data set [2] is 45 min. Further, the AUC/dose in data set [3] is 2.25 µM·kg·h/mg. It took 165 nM to reach half-maximal inhibition in data set [1] (IC50). Besides, in [5], the bioavailability stood at 98%.
With `Cc1c([C@@H]2CN3CCN(C(=O)Cc4ccc(-n5cnnn5)nc4)C[C@H]3CS2)ccc2c1COC2=O`, the IC50 in data set [6] is 8900 nM; in data set [1], 100 nM. In addition, the Ratio IC50 with CHO came out at 89.
In [10], `Cc1cccc(Nc2ccncc2S(=O)(=O)NC(=O)NC(C)C)c1` [TORSEMIDE] had a half-life of 180 min.
On to `Cc1c([C@H]2CN3CCN(C(=O)Cc4ccc(-n5cnnn5)nc4)C[C@H]3CO2)ccc2c1COC2=O`, for which, in [2], the half-life was 40.2 min. Besides, the IC50 in [6] was 26800 nM; in data set [4], 56500 nM; in data set [1] it was 88 nM. The Ratio IC50 in the data set on CHO is 305. The same molecule registered an AUC/dose in data set [3] of 0.32 µM·kg·h/mg. This molecule also showed a bioavailability in data set [5] of 46%.
`O=C(Cc1ccc(-n2cnnn2)nc1)N1CCN2C[C@H](c3ccc4nonc4c3)OC[C@@H]2C1` yielded an IC50 in [1] of 104 nM.
